Source: PubChem
In the library only some 4% were active in any assay of this set; here they are far more common.
Yeast life ext: compounds extending yeast replicative lifespan, primary screen, S. cerevisiae, OD615 | S. cerevisiae growth with nicotinamide; deaD strain in restrictive glucose medium | inhibition of the nicotinamide effect, % at 10 µM | 130,000 compounds, 0.68% hits | AID 775, 2007;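 active means inhibition above a set limit, placed 3 SD over the median of all compounds, cut at about 26% in these data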
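Material: Modified budding yeast, DeaD strain | Medium: Restrictive glucose medium | Probe or stimulus: 1.5 mM nicotinamide | Dosing: Single dose 10 µM compound, 0.25% DMSO | Times: 48 h at 30 °C | Technique: OD615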
INS promoter inh: inhibitors of insulin promoter-driven GFP, primary screen, imaging, TRM-6 cells, eGFP reporter, cell count | AID 1273, 2008 | inhibition, % at 2 µM | 130,000 compounds, 0.9% hits | reporter expression induced with tamoxifen;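 active means inhibition above the mean plus 3 SD, with well images judged a real hit on visual review, cut at about 60% in these data, passing the limit was not always enough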
RAM network inh: inhibitors of the yeast RAM network, primary screen, dse1pr::URA3 reporter, 5-FOA selection; S. cerevisiae dse1pr::URA3 reporter, 5-FOA growth OD615, 2 d; analog-sensitive cbk1-as2 kinase mutant strain; inhibition, % at 50 µM; 190,000 compounds, 1.8% hits; AID 868, 2007;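 active means inhibition above a set limit, 3 SD over mean compound inhibition, cut at about 8.4% in these data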;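 further: inhibition rescues growth on 5-FOA so higher OD means more RAM inhibition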
Measles CPE: compounds protecting cells from measles virus cytopathic effect, primary screen, measles RdRp inhibitor project, single point, MLSMR library, absorbance; AID 841, 2007; protection (pct of control), % at 4 µM; Measles virus-infected cells, CPE protection; 140,000 compounds, 1.5% hits; in the data active means protection mostly above about 24%, no sharp cut-off; inactive means mostly below about 26%
BB579 growth dn: growth inhibitors of yeast BB579 in restrictive medium, primary screen, yeast lifespan-shortening project, S. cerevisiae; OD615, 48 h; inhibition, % at 10 µM; 140,000 compounds, 0.51% hits;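 active means inhibition above a set limit, 3 SD over the mean compound inhibition, cut at about 44% in these data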
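Assay system: S. cerevisiae DeaD strain BB579 yeast. Medium: CSMM-D restrictive synthetic medium containing dextrose (glucose). Times: 4 h cell preincubation, 48 h compound exposure, 30 °C humidified. Signal: OD615 turbidity measurement. Benchmarks: positive control amphotericin B 10 µg/mL.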
MDM2 E3 inh: MDM2-luciferase reporter signal enhancers, primary screen, MDM2 E3 ligase inhibitor project, cell-based, luminescence, 1536-well; AID 1230, 2008; 210,000 compounds, 0.11% hits; E3 ubiquitin-protein ligase Mdm2 (Homo sapiens), Q00987; cell-based MDM2 ubiquitination luciferase reporter, 2 h; 0 = plate control, 100 = twice control, blank-subtracted; signal enhancement, % at 5 µM;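 active means signal enhancement of 30% or more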;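 further: luminescence tracks abundance of the self-degrading MDM2-luciferase fusion protein; higher signal means inhibition of MDM2 E3 ligase activity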
Target sequence (Q00987 whole entry, looked up, the tested form may be a part): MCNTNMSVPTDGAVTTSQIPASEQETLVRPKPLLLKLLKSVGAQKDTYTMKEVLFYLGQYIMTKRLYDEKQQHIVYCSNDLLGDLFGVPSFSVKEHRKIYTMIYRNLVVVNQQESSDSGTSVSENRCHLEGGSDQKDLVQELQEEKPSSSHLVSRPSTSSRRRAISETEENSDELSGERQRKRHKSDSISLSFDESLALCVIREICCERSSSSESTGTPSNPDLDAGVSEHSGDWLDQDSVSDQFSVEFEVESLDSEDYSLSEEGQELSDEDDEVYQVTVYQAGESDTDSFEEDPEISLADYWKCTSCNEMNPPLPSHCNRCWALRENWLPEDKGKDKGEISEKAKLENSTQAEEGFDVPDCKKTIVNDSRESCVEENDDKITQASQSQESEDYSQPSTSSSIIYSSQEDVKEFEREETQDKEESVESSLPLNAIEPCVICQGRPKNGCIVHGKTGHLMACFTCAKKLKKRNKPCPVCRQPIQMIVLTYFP
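test system = mammalian cells stably expressing self-ubiquitinating, self-degrading MDM2 E3–luciferase fusion | quantity = 2000 cells/well | incubation = cell settling 4 h, compound treatment 2 h, both 37 °C | signal = luminescence with SteadyLite reagent, 15 min at room temperature | evaluation = % enhancement relative to plate controls after blank subtraction | benchmarks = plate controls and plate blanks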
A number is an active result; . = inactive; / = no result given.

SMILES | Yeast life ext | INS promoter inh | RAM network inh | Measles CPE | BB579 growth dn | MDM2 E3 inh
CCCCC(=Nc1ccc(N)cc1)C1=C(O)C(C(=O)OC)C(C)(C)CC1=O (stereo not drawn) | 72 | . | . | . | . | .
Cc1ccc(S(=O)(=O)n2nc(-c3ccco3)nc2N)cc1 | / | . | . | / | / | .
COc1cc(C)nc(-c2csc(C)n2)n1 | / | / | / | / | / | .
COc1cccc(N(CC(=O)Nc2cccc(C(C)=O)c2)S(C)(=O)=O)c1 | . | . | . | . | . | .
COCC(=O)Nc1ccc(S(=O)(=O)NCCc2ccccc2)cc1 | . | 100.0 | . | . | . | .
COc1ccc(C2C3=C(N=C4SCC(=O)N42)c2ccccc2CC3)cc1 (stereo not drawn) | . | 71 | . | . | . | .
COc1ccc2cc(C(C)c3nc4ccccc4c(=O)n3N)ccc2c1 (stereo not drawn) | 31 | . | . | . | . | .
O=C1NC(=O)c2cc(NC(=O)C3COc4ccccc4O3)ccc21 (stereo not drawn) | / | . | . | / | / | 43.5
COc1ccc(/C=c2/sc3n(c2=O)C(c2ccccc2OC)C2=C(N=3)c3ccccc3CC2)cc1O (stereo not drawn) | . | . | 9.5 | . | . | .
O=C(NCc1ccco1)C(c1ccco1)N(Cc1cccs1)C(=O)Cn1nnc2ccccc21 (stereo not drawn) | / | . | 9.5 | . | . | .
COc1cc(NS(C)(=O)=O)cc(OC)c1OC | / | / | . | / | / | .
C=CCn1c(=O)c(C(=O)NCCNCC)c(O)c2ccccc21 | 31.4 | . | . | . | . | .
Cc1ccc(N2CCN(c3ccc(NC(=O)CCC(=O)O)cc3)CC2)cc1 | . | 73.3 | . | . | . | .
O=C(NCc1ccccn1)c1cc(-c2ccccc2)nc2ccccc12 | . | . | . | . | . | /
CC(C)CNC(=O)c1oc2ccccc2c1COc1ccccc1 | . | . | 8.9 | . | . | .
CCOC(=O)C(C)(C)Sc1nc2c(cnn2-c2ccc(C)cc2)c(=O)[nH]1 | / | 100 | . | . | . | /
CCCCNC(=S)N(Cc1ccco1)Cc1cc2cc3c(cc2[nH]c1=O)OCCO3 | . | . | 8.5 | . | . | .
COc1ccc(C2C3=C(N=C4SCC(=O)N42)c2ccccc2CC3)cc1OC (stereo not drawn) | . | . | . | . | . | .
Cc1cccc(-c2noc(CN(C(=O)/C=C/c3ccccc3Cl)C(C)C)n2)c1 | . | . | 11.3 | . | . | .
Cc1ccc(/C=C/C(=O)c2ccccc2O)cc1 | / | / | / | / | / | .
COc1cc(S(=O)(=O)N(Cc2cccnc2)Cc2ccco2)ccc1-n1cnnn1 | . | . | . | . | . | .
Cc1ccc(S(=O)(=O)N2CCC(C(=O)NNS(=O)(=O)c3ccc(Cl)cc3)CC2)cc1 | . | . | . | . | . | .
COc1ccc(C2C(C(=O)OC(C)C)=C(C)N=c3s/c(=C\c4cccs4)c(=O)n32)cc1 (stereo not drawn) | . | . | . | 44.7 | . | .
Cc1cc(-c2ccc(NC(=O)[C@@H]3CCCC[C@@H]3C(=O)O)c(C)c2)ccc1NC(=O)[C@@H]1CCCC[C@@H]1C(=O)O | / | / | . | / | / | .
CCOC(=O)CCSc1nc(-c2ccc3c(c2)OCO3)cc(C(F)(F)F)c1C#N | . | . | 11 | . | . | .
SMILES | Yeast life ext | INS promoter inh | RAM network inh | Measles CPE | BB579 growth dn | MDM2 E3 inh
Cc1onc(-c2ccccc2Cl)c1C(=O)O/N=C(\N)c1ccc([N+](=O)[O-])o1 | / | / | / | / | / | .
CN1CCN(c2ccccc2NC(=O)c2ccc(-c3ccc(Cl)cc3Cl)o2)CC1 | . | . | . | . | . | .
Cc1[nH]c2ccccc2c1C(=O)COC(=O)c1ccc2c(=O)n3c(nc2c1)CCC3 | / | / | 9.1 | / | / | /
CC(=O)c1ccc(NC(=O)C(C)Nc2ccc(Cl)cc2)cc1 (stereo not drawn) | / | . | . | / | / | .
COc1cc2c(cc1OC)C(C1(O)CCCCC1)NCC2 (stereo not drawn) | / | / | / | / | / | .
COc1ccc(N(CC(=O)Nc2cccc(N(C)S(C)(=O)=O)c2)S(C)(=O)=O)cc1OC | . | . | . | 43 | . | .
O=C(NCCCN1CCN(c2ccccc2F)CC1)Nc1ccc(F)cc1 | . | . | . | . | . | .
CCC(C)(C)NC(=O)C1CCN(c2nc(OC)nc(OC)n2)CC1 | / | / | . | / | / | .
CC(C)(CSc1nncn1N)NS(=O)(=O)c1ccc(Cl)cc1 | . | 77.3 | . | . | . | .
N#CCCN(C(=O)COC(=O)c1cccc(S(=O)(=O)Nc2ccc([N+](=O)[O-])cc2)c1)c1ccccc1 | . | 69 | . | . | . | .
Cc1ccc(CS/C(Nc2ccccc2C)=C(\C#N)C(N)=O)c(C)c1 | . | . | . | . | . | .
COc1ccc(C(=S)N2CCN(c3ccccc3C)CC2)cc1 | / | / | / | / | / | .
COCC(=O)n1nc(-c2ccccc2)nc1NCc1ccccc1 | / | / | . | / | / | .
CC1CC(c2ccccc2)n2nc(N3C(=O)c4ccccc4C3=O)nc2N1 (stereo not drawn) | . | . | . | 27 | . | .
COc1ccc(-c2nc3ccccc3s2)cc1O | . | 86 | . | . | . | .
CC1=NN(c2ccc(C)cc2)C(=O)/C1=C\C=C\c1ccccc1 | . | . | . | . | . | 52
Nc1c(C(=O)Nc2ccccc2)sc2nc(-c3ccco3)ccc12 | . | 80 | 11 | . | . | .
O=C(COC(=O)c1ccc(Br)o1)Nc1cccc(S(=O)(=O)N2CCCCCC2)c1 | . | . | . | 34.4 | . | .
Cc1noc(C)c1N=Nc1ccc(Br)cc1C(=O)O | / | / | . | / | / | /
O=C(c1ccc(Cl)c(Cl)c1)N1CCC(=O)N(C(COCc2cccc(C(F)(F)F)c2)Cc2ccccc2)CC1 (stereo not drawn) | . | . | 9.0 | . | . | /
COc1ccc(S(=O)(=O)Nc2ccc3c(c2)OCO3)cc1C | . | 85.7 | . | . | . | .
O=C(c1ccc(Cl)cc1)C1CCN(C(=O)C2CC2)CC1 | . | . | . | . | . | .
COC(=O)c1ccccc1OC(=O)c1ccc(Br)o1 | . | . | . | . | . | .
O=C(NCCCN1CCCC1)Nc1cccc2ccccc12 | . | . | . | . | . | .
CCCOc1ccc(NC(=O)C2CC(=O)N(C)C(=Nc3cccc(OC)c3)S2)cc1 (stereo not drawn) | / | / | . | / | / | .
CCOC(=O)c1c(NC(=O)Cn2nc(C(F)F)cc2C(F)F)sc(C)c1C | . | . | 9.6 | . | . | .
C#CCNC(=O)C1=C[C@@H](c2ccc(C(F)(F)F)cc2)[C@H](CCCO)[C@@H](OCC)O1 | / | / | . | / | / | /
